Among the data in ChEMBL document CHEMBL1128486, “Farnesyl diphosphate-based inhibitors of Ras farnesyl protein transferase” (J Med Chem, 1995) are IC50 values, retold here.

A value given as a limit tells only on which side of the number the result lay.

Sequence of Mevalonate kinase (P17256 whole entry): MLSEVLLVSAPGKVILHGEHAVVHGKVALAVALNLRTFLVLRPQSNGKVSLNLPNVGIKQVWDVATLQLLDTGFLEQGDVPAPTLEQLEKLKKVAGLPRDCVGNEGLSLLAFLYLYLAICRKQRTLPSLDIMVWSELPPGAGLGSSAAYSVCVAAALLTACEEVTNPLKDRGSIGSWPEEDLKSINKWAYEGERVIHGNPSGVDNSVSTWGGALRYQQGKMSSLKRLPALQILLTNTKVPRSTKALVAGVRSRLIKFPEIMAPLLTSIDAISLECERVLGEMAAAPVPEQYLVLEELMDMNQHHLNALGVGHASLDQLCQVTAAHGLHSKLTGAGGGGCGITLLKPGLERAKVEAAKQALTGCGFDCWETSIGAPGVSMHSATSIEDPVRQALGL

One experiment addresses T1, Squalene synthase (Rattus norvegicus, UniProt Q02769).
T1 sequence (Q02769 whole entry): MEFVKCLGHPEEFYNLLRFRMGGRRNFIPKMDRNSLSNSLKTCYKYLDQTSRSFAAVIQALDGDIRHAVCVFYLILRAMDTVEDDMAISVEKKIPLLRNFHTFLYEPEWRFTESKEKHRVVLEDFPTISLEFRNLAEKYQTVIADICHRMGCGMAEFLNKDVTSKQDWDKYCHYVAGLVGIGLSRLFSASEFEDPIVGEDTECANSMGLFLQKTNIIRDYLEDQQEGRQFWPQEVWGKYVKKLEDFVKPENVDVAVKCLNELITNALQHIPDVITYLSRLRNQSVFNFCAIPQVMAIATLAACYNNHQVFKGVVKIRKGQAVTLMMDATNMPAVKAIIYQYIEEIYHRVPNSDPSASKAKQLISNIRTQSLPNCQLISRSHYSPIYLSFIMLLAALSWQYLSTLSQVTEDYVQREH
In words: Inhibition of squalene synthase. The note with it: read-out: I50. An outline of the steps:
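Squalene synthetase was prepared from rat liver microsomes and used for I50 determination.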
Regarding `CC(C)=CCC/C(C)=C/CC/C(C)=C/CNC(=O)C(CP(=O)(O)O)C(=O)O` (centres undefined), the IC50 amounted to 516 µM.

For a further experiment, the target named is Mevalonate kinase (Rattus norvegicus, UniProt P17256). In words: Inhibition of mevalonate kinase. The conditions noted are these: read-out: I50. An outline of the steps:
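Mevalonate kinase was purified to homogeneity from rat liver and used for inhibition measurement.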
In the case of `CC(C)=CCC/C(C)=C/CC/C(C)=C/CNC(=O)C(CP(=O)(O)O)C(=O)O` (centres undefined), the IC50 is above 200 µM.

A further experiment deals with Protein farnesyltransferase (Sus scrofa). In words: Inhibition of pig brain farnesyl transferase. The conditions noted are these: read-out: I50.
As to `CC(C)=CCC/C(C)=C/CC/C(C)=C/C(=O)N[C@H](CCC(=O)O)C(=O)O`, the IC50 turned out to be 30 µM.

In the case of `CC(C)=CCC/C(C)=C/CC/C(C)=C/C(=O)N[C@@H](CCC(=O)O)C(=O)O`, the IC50 is 11.5 µM. The same measure, in the same setting: the figure for `CC(C)=CCC/C(C)=C/CC/C(C)=C/C(=O)N[C@H](CP(=O)(O)O)C(=O)O` is 0.5 µM; for `CC(C)=CCC/C(C)=C/CC/C(C)=C/CC(=O)N[C@@H](CP(=O)(O)O)C(=O)O` it is 1.7 µM; for `CC(C)=CCC/C(C)=C/CC/C(C)=C/CC(=O)N[C@H](CP(=O)(O)O)C(=O)O` it is 0.05 µM. The same measure, in the same setting: the figure for `CC(C)=CCC/C(C)=C/CC/C(C)=C/CN(C)C(=O)C(CP(=O)(O)O)C(=O)O` (centres undefined) is 0.53 µM; for `CC(C)=CCC/C(C)=C/CC/C(C)=C/C(=O)N[C@@H](CC(=O)O)C(=O)O` it is 12.6 µM; for `CC(C)=CCC/C(C)=C/CCC(C)(C)CCNC(=O)C(CP(=O)(O)O)C(=O)O` (centres undefined) it is 55 µM. On to `CC(C)=CCC/C(C)=C/CC/C(C)=C/C(=O)N[C@H](CC(=O)O)C(=O)O`, for which the IC50 came to 25 µM.

On to `CC(C)=CCC/C(C)=C/CC/C(C)=C/CCNC(=O)C(CP(=O)(O)O)C(=O)O` (centres undefined), for which the IC50 came out at 17.8 µM. Same read-out and setting: the same measure for `CC(C)=CCC/C(C)=C/CC/C(C)=C/CNC(=O)CCC(=O)O`: 220 µM. As to `CC(C)=CCC/C(C)=C/CC/C(C)=C/C(=O)N[C@@H](CP(=O)(O)O)C(=O)O`, the IC50 amounted to 0.25 µM. Same read-out and setting: the same measure for `CCCCCCCCCCCCNC(=O)C(CP(=O)(O)O)C(=O)O` (centres undefined): 9 µM.

A further experiment shares this target. In words: Inhibition of pig brain farnesyl transferase. The conditions noted are these: read-out: I50. The source holds these as a separate data set.
Take `CC(C)=CCC/C(C)=C/CC/C(C)=C/CNC(=O)C(CP(=O)(O)O)C(=O)O` (centres undefined): the IC50 came to 0.075 µM.

For a further experiment the target is unchanged. In words: Inhibition of pig brain farnesyl transferase. The conditions noted are these: read-out: I50. This is another data set of the same source.
In the case of `CC(C)=CCC/C(C)=C/CC/C(C)=C/CNC(=O)CCP(=O)(O)O`, the IC50 was 4.6 µM. Take `CC(C)=CCC/C(C)=C/CC/C(C)=C/CNC(=O)CP(=O)(O)O`: the IC50 was 41.5 µM. The same measure, in the same setting: the figure for `CC(C)=CCC/C(C)=C/CC/C(C)=C/CNC(=O)CC(=O)O` is 115 µM.
